Tests used:
[1] = molecular target: T1, Amine oxidase [flavin-containing] A (Rattus norvegicus, UniProt P21396); assay: Binding affinity to MAOA imidazoline binding site in rat brain mitochondrial homogenate assessed as 4-hydroxyquinoline production by spectrophotometry; format: tissue-based
T1 sequence (P21396 whole entry): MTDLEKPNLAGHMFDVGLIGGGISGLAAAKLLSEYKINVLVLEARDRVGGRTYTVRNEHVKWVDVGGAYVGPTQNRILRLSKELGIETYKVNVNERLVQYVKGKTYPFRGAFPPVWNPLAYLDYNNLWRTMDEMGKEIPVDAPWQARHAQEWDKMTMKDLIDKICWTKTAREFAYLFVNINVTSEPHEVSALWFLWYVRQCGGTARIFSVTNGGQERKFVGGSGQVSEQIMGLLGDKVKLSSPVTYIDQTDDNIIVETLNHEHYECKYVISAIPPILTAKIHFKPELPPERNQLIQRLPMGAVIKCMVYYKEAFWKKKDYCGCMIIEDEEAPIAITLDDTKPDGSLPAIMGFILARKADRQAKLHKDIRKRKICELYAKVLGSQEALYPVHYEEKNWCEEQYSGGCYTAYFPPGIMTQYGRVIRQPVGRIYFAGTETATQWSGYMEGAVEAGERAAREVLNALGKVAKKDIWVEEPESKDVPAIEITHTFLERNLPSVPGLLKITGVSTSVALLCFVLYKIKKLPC
Summary of the method: (§1)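 Rat brain mitochondrial homogenates, with protein measured by Bradford. Fractions were preincubated for 5 min at 37 °C with 250 nM selegiline (MAO-A assay) or 250 nM clorgyline (MAO-B assay). Compounds were added in DMSO, followed 5 min later by kynuramine at its KM for each isoform. Incubation ran 30 min at 37 °C and was stopped with trichloroacetic acid, then centrifuged. 4-Hydroxyquinoline was read at 314 nm, or by fluorescence (ex 315/em 380 nm) if compounds interfered.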

[2] = molecular target: T2, Amine oxidase [flavin-containing] B (Rattus norvegicus, UniProt P19643); assay: Binding affinity to MAOB imidazoline binding site in rat brain mitochondrial homogenate assessed as 4-hydroxyquinoline production by spectrophotometry; format: tissue-based; summary of the method: as §1
T2 sequence (P19643 whole entry): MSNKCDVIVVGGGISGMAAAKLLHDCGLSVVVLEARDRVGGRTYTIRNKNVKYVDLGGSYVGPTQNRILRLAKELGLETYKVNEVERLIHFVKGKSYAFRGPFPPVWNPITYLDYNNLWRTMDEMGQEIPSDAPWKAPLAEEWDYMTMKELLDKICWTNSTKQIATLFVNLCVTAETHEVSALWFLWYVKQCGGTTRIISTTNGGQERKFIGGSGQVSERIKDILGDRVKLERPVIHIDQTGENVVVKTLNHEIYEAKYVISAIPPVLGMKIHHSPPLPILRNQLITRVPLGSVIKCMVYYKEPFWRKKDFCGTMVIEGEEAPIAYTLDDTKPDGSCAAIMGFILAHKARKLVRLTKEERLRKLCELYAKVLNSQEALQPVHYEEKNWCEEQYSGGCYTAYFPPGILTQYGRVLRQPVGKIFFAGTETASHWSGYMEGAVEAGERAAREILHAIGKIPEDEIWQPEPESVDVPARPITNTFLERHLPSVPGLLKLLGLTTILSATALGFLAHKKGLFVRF

Rattus norvegicus [3] = species on record: Rattus norvegicus; assay: Selectivity index, ratio of Ki rat for MAOA to Ki for rat MAOB
Rattus norvegicus [4] = species on record: Rattus norvegicus; assay: Selectivity index, ratio of Ki rat for MAOB to Ki for rat MAOA

| Ki [1] | Ki [2] | Ratio Ki (Rattus norvegicus [3]) | IC50 [1] | IC50 [2] | Ratio Ki (Rattus norvegicus [4]) | SMILES |
| --- | --- | --- | --- | --- | --- | --- |
| 15.8 µM | 32.7 µM | 0.48 |  |  |  | COc1ccc(C2=NCCN2)cc1 |
| 4.86 µM | 5.32 µM | 0.91 | 12.7 µM | 13.3 µM |  | c1ccc2nc(C3=NCCN3)ccc2c1 |
| > 1000 µM | 24.6 µM | > 40.7 |  |  |  | Clc1ccccc1C1=NCCN1 |
| 13.6 µM | 1000 µM | 0.013 |  |  | 73 | COc1ccc(C2=NCCN2)cc1OC |
| 181 µM | > 1000 µM | < 0.181 |  |  |  | O=[N+]([O-])c1ccc(C2=NCCN2)cc1 |
| 24.9 µM | 3.63 µM |  | 65 µM | 9.1 µM |  | c1ccc2oc(C3=NCCN3)cc2c1 |
| > 1000 µM | 25.3 µM | > 39.5 |  |  |  | c1ccc(C2=NCCN2)nc1 |
| 166 µM | 5.35 µM | 31.1 |  |  |  | Clc1ccc(C2=NCCN2)cc1 |
| 13.9 µM | 1.49 µM | 9.32 |  |  |  | c1ccc2cc(C3=NCCN3)ccc2c1 [BENAZOLINE] |
| 102 µM | 13.1 µM | 7.79 |  |  |  | Cc1ccc(C2=NCCN2)cc1 |
| > 1000 µM | 19.3 µM | > 51.9 |  |  |  | O=[N+]([O-])c1cccc(C2=NCCN2)c1 |
| 12.8 µM | 1.38 µM | 9.27 |  |  |  | O=C(Oc1ccc(C2=NCCN2)cc1)c1ccccc1 |
| > 1000 µM | > 1000 µM |  |  |  |  | c1coc(C2=NCCN2)c1 |
| 28.8 µM | 21.3 µM | 1.35 |  |  |  | c1ccc(C2=NCCN2)cc1 |
| 28.8 µM | 3.98 µM | 10.5 |  |  |  | Clc1ccc(C2=NCCN2)c(Cl)c1 |
| 114 µM | 1000 µM | 0.114 |  |  |  | COc1cc(C2=NCCN2)cc(OC)c1OC |
